In ChEMBL document CHEMBL4689842, “EUbOPEN Chemogenomics Library wave 1” (2021):
Several values for one entry are separate records, joined by “and”; a condition that tells them apart may be missing. Equal entries are not always repeated.

Tested on: U2OS
Experiment: Multiplex assay against U2OS
Format: toxicity, cell-based
Settings: human
Outline: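 Values for tubulin, mitochondrial-mass and membrane-permeability phenotypes are per cents of cells with healthy nuclei. These cells were identified by CellPathfinder machine-learning gating of live cells that had been stained at seeding with Hoechst33342, BioTracker Green Microtubule Cytoskeleton Dye, MitoTracker Red and Annexin V Alexa Fluor 680 and imaged on a CQ1 microscope at 37°C and 5% CO2 after compound addition. The gating first set Hoechst high-intensity objects apart from normal cells, then split normal cells into healthy, pyknosed or fragmented nuclei, and pyknosed cells into mitotic or apoptotic.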

[1] = 12 h, 10 µM, compound concentration 10 uM, replicate 1
[2] = 12 h, 10 µM, compound concentration 10 uM, replicate 2
[3] = 24 h, 10 µM, compound concentration 10 uM, replicate 1
[4] = 24 h, 10 µM, compound concentration 10 uM, replicate 2
[5] = 48 h, 10 µM, compound concentration 10 uM, replicate 1
[6] = 48 h, 10 µM, compound concentration 10 uM, replicate 2
[7] = 12 h, 1 µM, compound concentration 1 uM, replicate 1
[8] = 12 h, 1 µM, compound concentration 1 uM, replicate 2
[9] = 24 h, 1 µM, compound concentration 1 uM, replicate 1
[10] = 24 h, 1 µM, compound concentration 1 uM, replicate 2

## CN1CCN(C(=O)C(C)(C)c2ccc(C(=O)Nc3cn4cc(-c5ccncc5)ccc4n3)cc2)CC1 [T3-CLK]
[1]
  Population Apoptotic (%): 37% and 22%
  Population Healthy Nuclei (%): 90% and 71% and 89%
  Population Hoechst High Intensity Objects (%): 5%
  Population Mitotic Cells (%): 62% and 77%
  Population Normal (%): 94%
  Population Pyknosed Nuclei (%): 10% and 7%
  Total Cell Count: 128 and 143 and 333
[2]
  Population Healthy Nuclei (%): 88% and 70% and 87%
  Population Hoechst High Intensity Objects (%): 6% and 7% and 9%
  Population Membrane Permeable-Phenotype (%): 62% and 21% and 25%
  Population Mitotic Cells (%): 50% and 100% and 66%
  Population Normal (%): 93% and 92% and 90%
  Population Pyknosed Nuclei (%): 5% and 11% and 3%
[3]
  Population Apoptotic (%): 36% and 62% and 33%
  Population Fragmented Nuclei (%): 11% and 21% and 8%
  Population Healthy Nuclei (%): 81% and 64% and 77%
  Population Hoechst High Intensity Objects (%): 5% and 10% and 6%
  Population Membrane Permeable-Phenotype (%): 52% and 26% and 34%
  Population Mitotic Cells (%): 63% and 37% and 66%
  Population Normal (%): 94% and 90% and 93%
  Population Pyknosed Nuclei (%): 6% and 13% and 14%
  Total Cell Count: 137 and 141 and 262
[4]
  Population Apoptotic (%): 50% and 22%
  Population Fragmented Nuclei (%): 29% and 22% and 15%
  Population Healthy Nuclei (%): 58% and 66% and 70%
  Population Hoechst High Intensity Objects (%): 12% and 9%
  Population Membrane Permeable-Phenotype (%): 17% and 19%
  Population Mitotic Cells (%): 50% and 77%
  Population Normal (%): 87%
  Population Pyknosed Nuclei (%): 11%
[5]
  Population Apoptotic (%): 73%
  Population Fragmented Nuclei (%): 34%
  Population Healthy Nuclei (%): 15%
  Population Hoechst High Intensity Objects (%): 16%
  Population Membrane Permeable-Phenotype (%): 56%
  Population Mitochondria Different-Phenotype (%): 87%
  Population Mitotic Cells (%): 26%
  Population Normal (%): 83%
  Population Pyknosed Nuclei (%): 50%
  Population Tubulin-Different-Phenotype (%): 100%
  Total Cell Count: 145
[6]
  Population Apoptotic (%): 61%
  Population Fragmented Nuclei (%): 28%
  Population Healthy Nuclei (%): 36%
  Population Hoechst High Intensity Objects (%): 23%
  Population Membrane Permeable-Phenotype (%): 63%
  Population Mitochondria Different-Phenotype (%): 81%
  Population Mitotic Cells (%): 38%
  Population Normal (%): 76%
  Population Pyknosed Nuclei (%): 35%
  Population Tubulin-Different-Phenotype (%): 90%
  Total Cell Count: 57

## Cc1ccc2nc(NCCN)c3ncc(C)n3c2c1.O=C(O)C(F)(F)F.O=C(O)C(F)(F)F
[7]
  Population Apoptotic (%): 29%
  Population Fragmented Nuclei (%): 6%
  Population Healthy Nuclei (%): 83%
  Population Hoechst High Intensity Objects (%): 1%
  Population Membrane Permeable-Phenotype (%): 6%
  Population Mitochondria Different-Phenotype (%): 17%
  Population Mitotic Cells (%): 70%
  Population Normal (%): 98%
  Population Pyknosed Nuclei (%): 10%
  Population Tubulin-Different-Phenotype (%): 27%
  Total Cell Count: 235
[8]
  Population Apoptotic (%): 4%
  Population Fragmented Nuclei (%): 8%
  Population Healthy Nuclei (%): 75%
  Population Hoechst High Intensity Objects (%): 13%
  Population Mitotic Cells (%): 95%
  Population Normal (%): 86%
  Population Pyknosed Nuclei (%): 16%
  Population Tubulin-Different-Phenotype (%): 17%
  Total Cell Count: 151
[1]
  Population Apoptotic (%): 28%
  Population Fragmented Nuclei (%): 17%
  Population Healthy Nuclei (%): 65%
  Population Hoechst High Intensity Objects (%): 8%
  Population Membrane Permeable-Phenotype (%): 17%
  Population Mitochondria Different-Phenotype (%): 11%
  Population Mitotic Cells (%): 71%
  Population Normal (%): 91%
  Population Pyknosed Nuclei (%): 17%
  Population Tubulin-Different-Phenotype (%): 17%
  Total Cell Count: 132
[2]
  Population Apoptotic (%): 50%
  Population Fragmented Nuclei (%): 27%
  Population Healthy Nuclei (%): 53%
  Population Hoechst High Intensity Objects (%): 12%
  Population Membrane Permeable-Phenotype (%): 15%
  Population Mitochondria Different-Phenotype (%): 13%
  Population Mitotic Cells (%): 50%
  Population Normal (%): 87%
  Population Pyknosed Nuclei (%): 18%
  Population Tubulin-Different-Phenotype (%): 22%
  Total Cell Count: 123
[9]
  Population Apoptotic (%): 33%
  Population Fragmented Nuclei (%): 2%
  Population Healthy Nuclei (%): 93%
  Population Hoechst High Intensity Objects (%): 1%
  Population Membrane Permeable-Phenotype (%): 7%
  Population Mitochondria Different-Phenotype (%): 19%
  Population Mitotic Cells (%): 66%
  Population Normal (%): 98%
  Population Pyknosed Nuclei (%): 3%
  Population Tubulin-Different-Phenotype (%): 31%
  Total Cell Count: 309
[10]
  Population Apoptotic (%): 18%
  Population Fragmented Nuclei (%): 6%
  Population Healthy Nuclei (%): 84%
  Population Hoechst High Intensity Objects (%): 8%
  Population Mitochondria Different-Phenotype (%): 32%
  Population Mitotic Cells (%): 81%
  Population Normal (%): 91%
  Population Pyknosed Nuclei (%): 9%
  Population Tubulin-Different-Phenotype (%): 20%
  Total Cell Count: 192
[3]
  Population Apoptotic (%): 76%
  Population Fragmented Nuclei (%): 27%
  Population Healthy Nuclei (%): 30%
  Population Hoechst High Intensity Objects (%): 8%
  Population Membrane Permeable-Phenotype (%): 32%
  Population Mitochondria Different-Phenotype (%): 26%
  Population Mitotic Cells (%): 23%
  Population Normal (%): 91%
  Population Pyknosed Nuclei (%): 41%
  Population Tubulin-Different-Phenotype (%): 32%
  Total Cell Count: 123
[4]
  Population Apoptotic (%): 61%
  Population Fragmented Nuclei (%): 29%
  Population Healthy Nuclei (%): 36%
  Population Hoechst High Intensity Objects (%): 14%
  Population Membrane Permeable-Phenotype (%): 24%
  Population Mitochondria Different-Phenotype (%): 42%
  Population Mitotic Cells (%): 38%
  Population Normal (%): 85%
  Population Pyknosed Nuclei (%): 34%
  Population Tubulin-Different-Phenotype (%): 30%
  Total Cell Count: 106
